Reference: ChEMBL document CHEMBL4196137, “Abyssomicin Monomers and Dimers from the Marine-Derived Streptomyces koyangensis SCSIO 5802” (J Nat Prod, 2018)
Converted amounts (≈) assume the structure as drawn.

Key:
Herpesviridae sp. = test: Antiviral activity against Herpes simplex virus assessed as inhibition of viral replication at 10 uM relative to control; format: functional
Staphylococcus aureus [1] = test: Antimicrobial activity against methicillin-resistant Staphylococcus aureus isolate 699 by two-fold serial dilution method; format: functional
Method in brief: (§1)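 MIC by 2-fold serial broth dilution in Mueller-Hinton broth, following CLSI standard methods; panel run alongside S. aureus ATCC 29213 and E. faecalis ATCC 29212.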

Enterococcus faecalis = test: Antimicrobial activity against Enterococcus faecalis ATCC 29212 by two-fold serial dilution method; format: functional; method in brief: as §1
[2] = test system: Vesicular stomatitis virus; test: Antiviral activity against Vesicular stomatitis virus infected in African green monkey Vero cells after 16 hrs by fluorescence microscopy; format: functional, organism-based
Staphylococcus aureus [3] = test: Antimicrobial activity against methicillin-resistant Staphylococcus aureus isolate shhs-A1 by two-fold serial dilution method; format: functional; method in brief: as §1
Staphylococcus aureus [4] = test: Antimicrobial activity against methicillin-resistant Staphylococcus aureus isolate 1862 by two-fold serial dilution method; format: functional; method in brief: as §1
Staphylococcus aureus [5] = test: Antimicrobial activity against Staphylococcus aureus ATCC 29213 by two-fold serial dilution method; format: functional
Method in brief: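 MIC measured by 2-fold serial broth dilution in Mueller-Hinton broth, following CLSI standard methods.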

Structure (SMILES)	inhibition at 10 µM (Herpesviridae sp.)	MIC (Staphylococcus aureus [1])	MIC (Enterococcus faecalis)	IC50 [2]	MIC (Staphylococcus aureus [3])	MIC (Staphylococcus aureus [4])	MIC (Staphylococcus aureus [5])
C[C@H]1CC/C(O)=C2/C(=O)O[C@@]34C=C[C@]5(C1=O)[C@H](O)[C@@](C)(O[C@]235)[C@@H](C)C4	31%	–	–	–	–	–	–
C[C@H]1CC/C(O)=C2/C(=O)O[C@]34C[C@H](C)[C@]5(C)O[C@]23[C@H](C1=O)[C@@H](S[C@H]1[C@H]2[C@H](O)[C@@]3(C)O[C@@]67/C(=C(/O)CC[C@H](C)C(=O)[C@H]16)C(=O)O[C@@]27C[C@@H]3C)[C@H]4[C@@H]5O	–	16 µg/mL (≈ 22 µM)	32 µg/mL (≈ 44 µM)	24 µM	16 µg/mL (≈ 22 µM)	16 µg/mL (≈ 22 µM)	32 µg/mL (≈ 44 µM)
C[C@H]1CCC(=O)C2=C3O[C@@]4(C)[C@@H](C)C[C@]3(OC2=O)[C@@H]([C@H](S[C@H]2[C@H]3[C@H](O)[C@@]5(C)O[C@@]67/C(=C(/O)CC[C@H](C)C(=O)[C@H]26)C(=O)O[C@@]37C[C@@H]5C)CC1=O)[C@@H]4O	–	16 µg/mL (≈ 22 µM)	32 µg/mL (≈ 44 µM)	19 µM	16 µg/mL (≈ 22 µM)	16 µg/mL (≈ 22 µM)	32 µg/mL (≈ 44 µM)
CC1(C)S[C@@H]2[C@H](NC(=O)[C@H](N)c3ccccc3)C(=O)N2[C@H]1C(=O)O [AMPICILLIN]	–	4 µg/mL (≈ 11.4 µM)	16 µg/mL (≈ 45.8 µM)	–	64 µg/mL (≈ 183 µM)	0.125 µg/mL (≈ 0.358 µM)	0.25 µg/mL (≈ 0.715 µM)
CN[C@H](CC(C)C)C(=O)N[C@H]1C(=O)N[C@@H](CC(N)=O)C(=O)N[C@H]2C(=O)N[C@H]3C(=O)N[C@H](C(=O)N[C@H](C(=O)O)c4cc(O)cc(O)c4-c4cc3ccc4O)[C@H](O)c3ccc(c(Cl)c3)Oc3cc2cc(c3O[C@@H]2O[C@H](CO)[C@@H](O)[C@H](O)[C@H]2O[C@H]2C[C@](C)(N)[C@H](O)[C@H](C)O2)Oc2ccc(cc2Cl)[C@H]1O [VANCOMYCIN]	–	0.125 µg/mL (≈ 0.0863 µM)	0.25 µg/mL (≈ 0.173 µM)	–	–	0.125 µg/mL (≈ 0.0863 µM)	0.25 µg/mL (≈ 0.173 µM)
